Data set [1] in a line: Terminal half life in CD1 mouse at 10 mg/kg, iv by HPLC coupled to tandem mass spectrometry. The class given is ADME, organism-based. Particulars: in vivo, read-out: beta t1/2 (converted). The gist of the method: (§1)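 Adult female CD-1 mice were dosed 10 mg/kg by iv injection or 30 mg/kg by oral gavage, with the compound in 100% saline. Blood samples were collected and drug content was measured by HPLC-tandem MS.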

The nature of data set [2]: AUC (0 to infinity) in CD1 mouse at 10 mg/kg, iv by HPLC coupled to tandem mass spectrometry. The format is ADME, organism-based. More on the design: dose 10 mg/kg, route intravenous, time infinity. The settings on record: in vivo. The gist of the method:
as §1

Data set [3] deals with Plasmodium berghei. Nature of the data set: Antiplasmodial activity against Plasmodium berghei infected in Swiss Webster mouse assessed as mouse survival at 33 mg/kg, po dosed once daily for 4 consecutive days beginning 1 hr after initial infection and measured on day 12 post infection by Giemsa staining method. The format is functional. In a few lines: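 Female Swiss Webster mice (about 20 g) were infected ip with 6 × 10^6 P. berghei-infected erythrocytes from a donor mouse. They were dosed by oral gavage once daily for 4 days, starting 1 h post-infection, in PEG 300/propylene glycol/water (55/25/20 by weight). Parasitemia was read daily on Giemsa smears from day 4, and mice were euthanized above 50% parasitemia. Percent survival was tracked to 21 days.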

For data set [4], the system named is Plasmodium berghei. Nature of the data set: Antiplasmodial activity against Plasmodium berghei infected in Swiss Webster mouse assessed as mouse survival at 11 mg/kg, po dosed once daily for 4 consecutive days beginning 1 hr after initial infection and measured on day 12 post infection by Giemsa staining method. The class given is functional. In a few lines: (§2)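 Female Swiss Webster mice (about 20 g) infected ip with 6 × 10^6 P. berghei-infected erythrocytes. Oral gavage once daily for 4 days, starting 1 h after infection. Vehicle PEG300/propylene glycol/water (55/25/20 by weight). Giemsa-smear parasitemia counted daily from day 4. Mice euthanised above 50% parasitemia. Survival followed to day 21, 5 mice per dose, chloroquine 30 mg/kg as reference.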

Data set [5] in a line: Volume of distribution at steady state in CD1 mouse at 10 mg/kg, iv by HPLC coupled to tandem mass spectrometry. The settings on record: in vivo, read-out: Vdss. The class given is ADME, organism-based. The gist of the method: as §1
Data set [6] concerns Plasmodium berghei. Nature of the data set: Antiplasmodial activity against Plasmodium berghei infected in Swiss Webster mouse assessed as mouse survival at 100 mg/kg, po dosed once daily for 4 consecutive days beginning 1 hr after initial infection and measured on day 11 post infection by Giemsa staining method. The format is functional. The gist of the method: as §2
Data set [7] can be described thus: Clearance in CD1 mouse at 10 mg/kg, iv by HPLC coupled to tandem mass spectrometry. Particulars: in vivo. The format is ADME, organism-based. In a few lines: as §1
A short description of data set [8]: Terminal half life in CD1 mouse at 30 mg/kg, po by HPLC coupled to tandem mass spectrometry. The format is ADME, organism-based. The settings on record: in vivo, read-out: beta t1/2 (converted). The gist of the method:
as §1

Data set [9] has as its system Mus musculus. Nature of the data set: Oral bioavailability in CD1 mouse at 30 mg/kg by HPLC coupled to tandem mass spectrometry. The format is ADME, organism-based. The settings on record: in vivo. In a few lines: as §1
Data set [10] has as its system Mus musculus. Nature of the data set: AUC (0 to infinity) in CD1 mouse assessed as 5-(1-hydroxy-1,3-dihydrobenzo[c][1,2]oxaborol-6-yloxy)pyrazine-2-carboxylic acid level at 5 mg/kg, po by HPLC coupled to tandem mass spectrometry. Particulars: in vivo. More on the design: dose 5 mg/kg, route oral, time infinity. The format is ADME, organism-based. The gist of the method: (§3)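 The parent ester was given to adult female CD-1 mice at 5 mg/kg, iv or by oral gavage, in PEG 400/dimethylacetamide/water (45/10/45, pH 5.8). Blood was sampled, and the acid formed from the ester in vivo was quantified by HPLC-tandem MS to derive its PK parameters.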

Data set [11] has as its system Mus musculus. Nature of the data set: Terminal half life in CD1 mouse assessed as 5-(1-hydroxy-1,3-dihydrobenzo[c][1,2]oxaborol-6-yloxy)pyrazine-2-carboxylic acid level at 5 mg/kg, po by HPLC coupled to tandem mass spectrometry. The format is ADME, organism-based. The settings on record: in vivo. In a few lines:
as §3

Data set [12] relates to Mus musculus. Nature of the data set: Terminal half life in CD1 mouse assessed as 5-(1-hydroxy-1,3-dihydrobenzo[c][1,2]oxaborol-6-yloxy)pyrazine-2-carboxylic acid level at 5 mg/kg, iv by HPLC coupled to tandem mass spectrometry. The class given is ADME, organism-based. The settings on record: in vivo. In a few lines:
as §3

Data set [13] deals with Mus musculus. Kind of data set: AUC (0 to infinity) in CD1 mouse assessed as 5-(1-hydroxy-1,3-dihydrobenzo[c][1,2]oxaborol-6-yloxy)pyrazine-2-carboxylic acid level at 5 mg/kg, iv by HPLC coupled to tandem mass spectrometry. The class given is ADME, organism-based. Also noted: dose 5 mg/kg, route intravenous, time infinity. The settings on record: in vivo. In a few lines:
as §3

Data set [14] has as its system Plasmodium berghei. Nature of the data set: Antiplasmodial activity against Plasmodium berghei infected in Swiss Webster mouse assessed as mouse survival at 100 mg/kg, po dosed once daily for 4 consecutive days beginning 1 hr after initial infection and measured on day 20 post infection by Giemsa staining method. The class given is functional. The gist of the method: as §2

The test system of data set [15] is Plasmodium berghei. Nature of the data set: Antiplasmodial activity against Plasmodium berghei infected in Swiss Webster mouse assessed as mouse survival at 100 mg/kg, po dosed once daily for 4 consecutive days beginning 1 hr after initial infection and measured on day 15 post infection by Giemsa staining method. The format is functional. The gist of the method:
as §2

The subject of data set [16] is Mus musculus. Nature of the data set: Oral bioavailability in CD1 mouse assessed as 5-(1-hydroxy-1,3-dihydrobenzo[c][1,2]oxaborol-6-yloxy)pyrazine-2-carboxylic acid level at 5 mg/kg by HPLC coupled to tandem mass spectrometry. The settings on record: in vivo. The format is ADME, organism-based. The gist of the method: as §3
Data set [17] deals with Plasmodium berghei. Kind of data set: Antiplasmodial activity against Plasmodium berghei infected in Swiss Webster mouse assessed as mouse survival at 3 mg/kg, po dosed once daily for 4 consecutive days beginning 1 hr after initial infection and measured on day 10 post infection by Giemsa staining method. The class given is functional. The gist of the method: as §2
The subject of data set [18] is Plasmodium berghei. Nature of the data set: Antiplasmodial activity against Plasmodium berghei infected in Swiss Webster mouse assessed as mouse survival at 3 mg/kg, po dosed once daily for 4 consecutive days beginning 1 hr after initial infection and measured on day 9 post infection by Giemsa staining method.
The test system of data set [19] is Plasmodium berghei. Kind of data set: Antiplasmodial activity against Plasmodium berghei infected in Swiss Webster mouse assessed as mouse survival at 200 mg/kg, po dosed once daily for 4 consecutive days beginning 1 hr after initial infection and measured on day 4 post infection by Giemsa staining method. The class given is functional. The gist of the method: as §2

For data set [20], the system named is Plasmodium berghei. Nature of the data set: Antiplasmodial activity against Plasmodium berghei infected in Swiss Webster mouse assessed as mouse survival at 200 mg/kg, po dosed once daily for 4 consecutive days beginning 1 hr after initial infection and measured on day 5 post infection by Giemsa staining method. The class given is functional. The gist of the method:
as §2

Data set [21] in a line: Stability in mouse liver microsomes assessed as compound remaining at 1 uM incubated for 1 hr in absence of NADPH by LC/MS/MS method. The format is ADME. In a few lines: (§4)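 Compound at 1 μM final (from a 1 mg/mL DMSO stock) was incubated with mouse or human liver microsomes (0.5 mg/mL protein) in 100 mM potassium phosphate, pH 7.4, at 37 °C with shaking, with or without 1 mM NADPH. Samples were taken over 0–120 min and tested in duplicate. Reactions were quenched with cold acetonitrile plus internal standard and analyzed by LC/MS/MS.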

Data set [22] deals with Plasmodium berghei. Kind of data set: Antiplasmodial activity against Plasmodium berghei infected in Swiss Webster mouse assessed as mouse survival at 200 mg/kg, po dosed once daily for 4 consecutive days beginning 1 hr after initial infection and measured on day 9 post infection by Giemsa staining method. The format is functional. The gist of the method:
as §2

Data set [23] concerns Liver microsome. Nature of the data set: Stability in human liver microsomes assessed as compound remaining at 1 uM incubated for 1 hr in absence of NADPH by LC/MS/MS method. The format is ADME. In a few lines:
as §4

Data set [24] has as its system Plasmodium berghei. Kind of data set: Antiplasmodial activity against Plasmodium berghei infected in Swiss Webster mouse assessed as mouse survival at 200 mg/kg, po dosed once daily for 4 consecutive days beginning 1 hr after initial infection and measured on day 10 post infection by Giemsa staining method. The format is functional. The gist of the method:
as §2

In data set [25] the test system is Plasmodium berghei. Nature of the data set: Antiplasmodial activity against Plasmodium berghei infected in Swiss Webster mouse assessed as mouse survival at 200 mg/kg, po dosed once daily for 4 consecutive days beginning 1 hr after initial infection and measured on day 6 post infection by Giemsa staining method. The format is functional. In a few lines: as §2

Turning to `O=C(O)c1cnc(Oc2ccc3c(c2)B(O)OC3)cn1`, the half-life in data set [1] was 66 min; in data set [8] it was 13.8 min. For the same molecule, in [2], the AUC(0-inf) – broadly, the area under the concentration-time curve extrapolated to infinity – turned out to be 4300 ng·h/mL. Also, the survival at 33 mg/kg in [3] worked out at 0%. Further, the survival at 11 mg/kg in data set [4] worked out at 0%. Moreover, the Vd in data set [5] is 0.848 L/kg. Besides, the survival at 100 mg/kg in [6] is 60%. Besides, the clearance (as a rule, a measure of how efficiently the substance is removed, as volume per time) in data set [7] was 38.8 mL/min/kg. The same molecule registered a F in data set [9] of 67%.

For the molecule `COC(=O)c1cnc(Oc2ccc3c(c2)B(O)OC3)cn1`, the AUC (usually the area under the concentration-time curve, a measure of exposure) in [10] amounted to 610 ng·h/mL; in [13] it was 990 ng·h/mL. Besides, the “beta t1/2” value in [11] worked out at 90 min; in data set [12] it was 7.8 min. Further, the survival at 33 mg/kg in data set [3] worked out at 20%. Also, the survival at 11 mg/kg in [4] stood at 0%. Further, the survival at 100 mg/kg amounted to 0% in [14], 40% in [15] and 100% in data set [6]. Also, the F in [16] is on record as 29%. The survival at 3 mg/kg in data set [17] and in [18] was 40% throughout.

With `NC(=O)c1cnc(Oc2ccc3c(c2)B(O)OC3)cn1`, the survival at 200 mg/kg in data set [19] worked out at 100%; in [20] it was 100%; in data set [22], 40%; in [24] it was 0%; in [25], 100%. For the same molecule, the Stability in data set [21] and in data set [23] was 100% each time.

The values are drawn from ChEMBL document CHEMBL3580633, “Benzoxaborole antimalarial agents. Part 4. Discovery of potent 6-(2-(alkoxycarbonyl)pyrazinyl-5-oxy)-1,3-dihydro-1-hydroxy-2,1-benzoxaboroles” (J Med Chem, 2015).
